Measured values as given in ChEMBL document CHEMBL3098056, “Small molecule inhibitors of anthrax lethal factor toxin” (Bioorg Med Chem, 2014).

Tests used:
[1] = target: Botulinum neurotoxin type A (Clostridium botulinum, UniProt P0DPI0); assay: Inhibition of Clostridium bolulinum BoNT/A assessed as cleavage of MOCAc-Lys-Lys-Val-Tyr-Pro-Tyr-Pro-Met-Glu-Lys(Dnp)-NH2 after 40 mins by FRET assay
Procedure, shortened: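 BoNT/A light chain (2 nM) in a 96-well FRET format. Reactions were stopped with acetic acid to 0.5% and cleaved-substrate fluorescence read at 485 nm with excitation at 398 nm. The same format served for IC50 and mechanism kinetics.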

Lethal factor [2] = target: T1, Lethal factor (Bacillus anthracis, UniProt P15917); assay: Inhibition of Bacillus anthracis lethal factor assessed as MCA-KKVYPYPME[dnp]K amide cleavage after 30 mins by fluorescence plate reader analysis
T1 sequence (P15917 whole entry): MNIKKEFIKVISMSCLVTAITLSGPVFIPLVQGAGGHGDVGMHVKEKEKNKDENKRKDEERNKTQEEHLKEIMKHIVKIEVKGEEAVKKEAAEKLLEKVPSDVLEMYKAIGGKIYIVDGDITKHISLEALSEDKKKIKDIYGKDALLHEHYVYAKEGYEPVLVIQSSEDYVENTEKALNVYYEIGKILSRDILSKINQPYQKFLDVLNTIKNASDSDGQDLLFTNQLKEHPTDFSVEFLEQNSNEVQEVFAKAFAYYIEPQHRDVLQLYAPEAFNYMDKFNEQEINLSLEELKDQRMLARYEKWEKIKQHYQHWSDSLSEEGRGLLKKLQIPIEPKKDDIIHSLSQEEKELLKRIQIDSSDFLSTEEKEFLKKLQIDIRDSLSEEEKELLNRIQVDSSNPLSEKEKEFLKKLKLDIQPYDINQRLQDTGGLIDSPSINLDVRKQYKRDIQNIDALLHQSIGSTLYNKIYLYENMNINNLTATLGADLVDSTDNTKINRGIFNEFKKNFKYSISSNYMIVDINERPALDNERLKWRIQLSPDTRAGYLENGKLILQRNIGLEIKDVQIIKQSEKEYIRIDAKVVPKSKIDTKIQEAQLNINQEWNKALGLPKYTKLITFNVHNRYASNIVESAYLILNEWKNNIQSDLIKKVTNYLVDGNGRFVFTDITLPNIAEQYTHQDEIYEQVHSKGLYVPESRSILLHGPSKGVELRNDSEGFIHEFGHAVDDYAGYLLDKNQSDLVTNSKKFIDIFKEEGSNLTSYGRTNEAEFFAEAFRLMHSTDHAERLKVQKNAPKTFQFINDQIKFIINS

[3] = target: Matrix metalloproteinase-9 (Homo sapiens, UniProt P14780); assay: Inhibition of human MMP-9 after 60 mins by FRET assay
Matrix metalloproteinase-9, sequence (P14780 whole entry): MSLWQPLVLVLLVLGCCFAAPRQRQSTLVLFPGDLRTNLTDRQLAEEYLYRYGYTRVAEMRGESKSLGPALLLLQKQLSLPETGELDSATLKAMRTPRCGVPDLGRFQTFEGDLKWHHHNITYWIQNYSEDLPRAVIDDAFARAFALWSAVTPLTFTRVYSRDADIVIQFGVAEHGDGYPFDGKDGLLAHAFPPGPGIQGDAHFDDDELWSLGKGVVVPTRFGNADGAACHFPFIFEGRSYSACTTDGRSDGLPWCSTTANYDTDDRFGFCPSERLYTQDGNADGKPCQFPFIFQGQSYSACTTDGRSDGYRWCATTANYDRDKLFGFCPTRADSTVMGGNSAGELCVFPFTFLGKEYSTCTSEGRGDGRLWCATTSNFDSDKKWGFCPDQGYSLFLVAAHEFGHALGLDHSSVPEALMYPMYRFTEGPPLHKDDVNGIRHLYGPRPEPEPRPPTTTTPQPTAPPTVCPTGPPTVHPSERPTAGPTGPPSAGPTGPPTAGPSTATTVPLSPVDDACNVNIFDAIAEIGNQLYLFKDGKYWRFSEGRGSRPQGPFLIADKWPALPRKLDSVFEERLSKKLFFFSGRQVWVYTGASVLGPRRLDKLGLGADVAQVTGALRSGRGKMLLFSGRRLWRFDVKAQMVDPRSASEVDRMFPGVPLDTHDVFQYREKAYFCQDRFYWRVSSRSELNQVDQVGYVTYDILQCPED
Procedure, shortened: (§1)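 MMP-1 (38 nM) or MMP-9 (13 nM) with 50 fluorogenic substrate in 50 mM MOPS pH 6.0 and 0.05% NP-40, 37 °C for 60 min (linear range 90 min). Stopped with acetic acid (0.5% final); emission at 440 nm, excitation at 340 nm.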

Interstitial collagenase = target: T2, Interstitial collagenase (Homo sapiens, UniProt P03956); assay: Inhibition of human MMP-1 after 60 mins by FRET assay; procedure, shortened: as §1
T2 sequence (P03956 whole entry): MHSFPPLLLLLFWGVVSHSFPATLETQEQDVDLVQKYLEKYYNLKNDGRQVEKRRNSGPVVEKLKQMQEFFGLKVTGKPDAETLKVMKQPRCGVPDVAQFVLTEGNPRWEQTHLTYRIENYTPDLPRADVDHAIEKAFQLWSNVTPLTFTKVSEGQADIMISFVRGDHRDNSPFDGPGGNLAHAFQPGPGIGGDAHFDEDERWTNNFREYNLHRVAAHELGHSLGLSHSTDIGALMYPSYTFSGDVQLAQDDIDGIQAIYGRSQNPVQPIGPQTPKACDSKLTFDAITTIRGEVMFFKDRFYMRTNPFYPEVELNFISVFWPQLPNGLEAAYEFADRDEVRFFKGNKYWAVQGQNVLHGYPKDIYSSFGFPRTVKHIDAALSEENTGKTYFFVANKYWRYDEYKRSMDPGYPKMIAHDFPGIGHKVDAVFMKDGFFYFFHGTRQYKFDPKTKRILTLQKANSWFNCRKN

Lethal factor [4] = target: T1, Lethal factor; assay: Inhibition of Bacillus anthracis lethal factor
Procedure, shortened: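 FRET-based assay: LF cleaves a SNAP-derived fluorogenic peptide, and cleavage is read as a change in fluorescence.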

Botulinum neurotoxin type A, sequence (P0DPI0 2-448 limits assumed): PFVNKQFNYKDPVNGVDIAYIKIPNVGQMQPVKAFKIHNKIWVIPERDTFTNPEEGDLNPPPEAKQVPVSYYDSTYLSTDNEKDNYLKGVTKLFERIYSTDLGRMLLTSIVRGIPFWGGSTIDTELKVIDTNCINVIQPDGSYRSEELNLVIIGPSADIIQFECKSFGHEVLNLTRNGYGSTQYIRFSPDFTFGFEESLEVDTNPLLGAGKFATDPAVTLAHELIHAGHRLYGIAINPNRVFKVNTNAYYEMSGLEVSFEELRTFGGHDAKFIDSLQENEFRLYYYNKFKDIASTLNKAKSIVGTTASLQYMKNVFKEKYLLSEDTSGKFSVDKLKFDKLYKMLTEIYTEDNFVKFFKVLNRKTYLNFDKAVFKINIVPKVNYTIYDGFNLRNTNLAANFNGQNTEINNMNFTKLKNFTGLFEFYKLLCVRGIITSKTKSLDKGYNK

| Structure (SMILES) | IC50 [1] [µM] | IC50 (Lethal factor [2]) [µM] | IC50 [3] [µM] | IC50 (Interstitial collagenase) [µM] | Ki (Lethal factor [4]) [µM] | IC50 (Lethal factor [4]) [µM] |
| --- | --- | --- | --- | --- | --- | --- |
| COc1ccccc1CC(=O)Nc1ccc2nc(C)cc(N)c2c1 | > 100 | > 100 | – | – | – | – |
| Cc1cc(N)c2cc(NC(=O)Cc3ccccc3Cl)ccc2n1 | > 100 | > 100 | – | – | – | – |
| COc1ncccc1CCC(=O)Nc1ccc2nc(C)cc(N)c2c1 | > 100 | 41 | > 100 | > 100 | – | – |
| COc1ccncc1CCC(=O)Nc1ccc2nc(C)cc(N)c2c1 | > 100 | > 50 | – | – | – | – |
| COc1ccsc1CCC(=O)Nc1ccc2nc(C)cc(N)c2c1 | > 100 | > 100 | – | – | – | – |
| Cc1cc(N)c2cc(NC(=O)Nc3ccc4c(c3)OCO4)ccc2n1 | 41 | > 100 | – | – | – | – |
| Cc1cc(N)c2cc(NC(=O)Nc3ccc(-c4ccccc4)cc3)ccc2n1 | 79 | 79 | – | – | – | – |
| COc1ccc(NC(=O)Nc2ccc3nc(C)cc(N)c3c2)cc1 | 41 | > 100 | – | – | – | – |
| CCOC(=O)c1ccc(NC(=O)Nc2ccc3nc(C)cc(N)c3c2)cc1 | 51 | 87 | – | – | – | – |
| Cc1cc(N)c2cc(NC(=O)Nc3ccc(F)cc3)ccc2n1 | 32 | 95 | – | – | – | – |
| Cc1cc(N)c2cc(NC(=O)Nc3ccc(C(C)C)cc3)ccc2n1 | 62 | 83 | – | – | – | – |
| Cc1cc(N)c2cc(NC(=O)Nc3ccc(C(=O)c4ccccc4)cc3)ccc2n1 | 67 | 26 | > 100 | > 100 | – | – |
| Cc1cc(N)c2cc(NC(=O)NCc3ccccc3Cl)ccc2n1 | > 100 | 61 | – | – | – | – |
| COc1ccccc1CNC(=O)Nc1ccc2nc(C)cc(N)c2c1 | > 100 | > 100 | – | – | – | – |
| Cc1cc(N)c2cc(NC(=O)c3cccc(-c4ccc(N(C)C)cc4)c3)ccc2n1 | 69 | – | > 100 | – | – | – |
| COc1ccc(/C=C/C(=O)Nc2ccc3nc(C)cc(N)c3c2)cc1 | > 100 | 55 | – | – | – | – |
| Cc1cc(N)c2cc(NC(=O)COc3ccc(OCc4ccccc4)cc3)ccc2n1 | > 100 | 33 | > 100 | > 100 | – | – |
| Cc1cc(N)c2cc(NC(=O)Cc3ccccc3)ccc2n1 | > 100 | > 100 | – | – | – | – |
| Cc1cc(N)c2cc(NC(=O)Cc3ccc4c(c3)OCO4)ccc2n1 | > 100 | > 100 | – | – | – | – |
| Cc1cc(N)c2cc(NC(=O)c3ccc(-c4cnc5ccccc5c4)cc3)ccc2n1 | > 100 | 3 | 11 | 78 | – | – |

| Structure (SMILES) | IC50 [1] [µM] | IC50 (Lethal factor [2]) [µM] | IC50 [3] [µM] | IC50 (Interstitial collagenase) [µM] | Ki (Lethal factor [4]) [µM] | IC50 (Lethal factor [4]) [µM] |
| --- | --- | --- | --- | --- | --- | --- |
| Cc1cc(N)c2cc(NC(=O)c3ccc(-c4cncc5ccccc45)cc3)ccc2n1 | 65 | 13 | 9.4 | > 100 | – | – |
| Cc1cc(N)c2cc(NC(=O)c3ccc(-c4cccc5ncccc45)cc3)ccc2n1 | 34 | 10 | – | – | – | – |
| Cc1cc(N)c2cc(NC(=O)c3ccc(-c4cccc5cccnc45)cc3)ccc2n1 | 65 | 11 | 17 | > 100 | – | – |
| Cc1cc(N)c2cc(NC(=O)c3cccc(-c4ccc5ncccc5c4)c3)ccc2n1 | 26 | 4.6 | > 100 | > 100 | – | – |
| Cc1cc(N)c2cc(NC(=O)c3cccc(-c4cnc5ccccc5c4)c3)ccc2n1 | 45 | 5.7 | 16 | > 100 | – | – |
| Cc1cc(N)c2cc(NC(=O)c3cccc(-c4cncc5ccccc45)c3)ccc2n1 | > 100 | 21 | 48 | 50 | – | – |
| Cc1cc(N)c2cc(NC(=O)c3cccc(-c4cccc5ncccc45)c3)ccc2n1 | 68 | 33 | 50 | 65 | – | – |
| Cc1cc(N)c2cc(NC(=O)c3cccc(-c4cccc5cccnc45)c3)ccc2n1 | 79 | 36 | > 100 | > 100 | – | – |
| COc1ccc(CCC(=O)Nc2ccc3nc(C)cc(N)c3c2)cc1 | > 100 | > 100 | – | – | – | – |
| COc1cccc(CCC(=O)Nc2ccc3nc(C)cc(N)c3c2)c1 | > 100 | > 100 | – | – | – | – |
| COc1ccc(OC)c(CCC(=O)Nc2ccc3nc(C)cc(N)c3c2)c1 | > 100 | > 100 | – | – | – | – |
| COc1cccc(CCC(=O)Nc2ccc3nc(C)cc(N)c3c2)c1OC | > 100 | > 100 | – | – | – | – |
| Cc1cc(N)c2cc(NC(=O)CCc3ccccc3OC(=O)c3ccccc3)ccc2n1 | > 100 | > 100 | – | – | – | – |
| Cc1cc(N)c2cc(NC(=O)CCc3ccccc3Cl)ccc2n1 | > 100 | > 100 | – | – | – | – |
| Cc1cc(N)c2cc(NC(=O)CCc3ccccc3C)ccc2n1 | > 100 | > 100 | – | – | – | – |
| Cc1cc(N)c2cc(NC(=O)CCc3ccccc3C(F)(F)F)ccc2n1 | > 100 | 38 | > 100 | > 100 | – | – |
| Cc1cc(N)c2cc(NC(=O)CCc3ccc(F)cc3)ccc2n1 | > 100 | > 100 | – | – | – | – |
| COc1ccccc1/C=C/C(=O)Nc1ccc2nc(C)cc(N)c2c1 | > 100 | 46 | > 100 | > 100 | – | – |
| COc1ccc(Br)cc1CCC(=O)Nc1ccc2nc(C)cc(N)c2c1 | > 100 | > 100 | – | – | – | – |
| COc1ccc(Cl)cc1CCC(=O)Nc1ccc2nc(C)cc(N)c2c1 | > 100 | > 100 | – | – | – | – |

| Structure (SMILES) | IC50 [1] [µM] | IC50 (Lethal factor [2]) [µM] | IC50 [3] [µM] | IC50 (Interstitial collagenase) [µM] | Ki (Lethal factor [4]) [µM] | IC50 (Lethal factor [4]) [µM] |
| --- | --- | --- | --- | --- | --- | --- |
| COc1cc(Cl)ccc1CCC(=O)Nc1ccc2nc(C)cc(N)c2c1 | > 100 | 78 | – | – | – | – |
| COc1cc(Br)ccc1CCC(=O)Nc1ccc2nc(C)cc(N)c2c1 | > 100 | 58 | – | – | – | – |
| CCOc1ccccc1CCC(=O)Nc1ccc2nc(C)cc(N)c2c1 | > 100 | > 100 | – | – | – | – |
| CCCOc1ccccc1CCC(=O)Nc1ccc2nc(C)cc(N)c2c1 | > 100 | > 100 | – | – | – | – |
| O=C(N/N=C/c1cc([N+](=O)[O-])ccc1O)c1ccc(O)c(O)c1 | – | – | – | – | 1.1 | – |
| Cc1cc(=S)c(O)c(C(=S)NCc2ccc(-c3ccccc3)cc2)o1 | – | – | – | – | – | 14 |
| CNC(=O)[C@@H](CCc1ccccc1)NC(=O)[C@@H](CC(=O)NO)CC(C)C | – | – | – | – | – | 7 |
| Cc1cc(N)c2cc(NC(=O)c3ccc(Oc4ccccc4)cc3)ccc2n1 | > 100 | 70 | > 100 | > 100 | – | – |
| Cc1cc(N)c2cc(NC(=O)c3cccc(C(=O)c4ccccc4)c3)ccc2n1 | > 100 | 73 | – | – | – | – |
| Cc1cc(N)c2cc(NC(=O)c3cccnc3)ccc2n1 | > 100 | > 100 | – | – | – | – |
| Cc1cc(N)c2cc(NC(=O)c3ccco3)ccc2n1 | 47 | > 100 | – | – | – | – |
| Cc1cc(N)c2cc(NC(=O)c3cccc(N(C)C)c3)ccc2n1 | > 100 | > 100 | – | – | – | – |
| Cc1cc(N)c2cc(NC(=O)c3ccc(N4CCOCC4)cc3)ccc2n1 | 27 | > 100 | – | – | – | – |
| Cc1cc(N)c2cc(NC(=O)c3cc4ccccc4o3)ccc2n1 | > 100 | 90 | – | – | – | – |
| COc1ccc2[nH]c(C(=O)Nc3ccc4nc(C)cc(N)c4c3)cc2c1 | 35 | 44 | > 100 | – | – | – |
| Cc1cc(N)c2cc(NC(=O)c3ccc(-c4ccccc4)cc3)ccc2n1 | > 100 | 48 | > 100 | – | – | – |
| Cc1cc(N)c2cc(NC(=O)c3ccc(-c4cccnc4)cc3)ccc2n1 | 23 | 43 | > 100 | – | – | – |
| Cc1cc(N)c2cc(NC(=O)CCc3ccccc3)ccc2n1 | > 100 | > 100 | – | – | – | – |
| Cc1cc(N)c2cc(NC(=O)Nc3ccc4nc(C)cc(N)c4c3)ccc2n1 [AMINOQUINURIDE] | 7.2 | 3.2 | 100 | 31 | – | – |
